The values that follow come from ChEMBL document CHEMBL1155427, “Dopamine receptor ligands. Part 18: (1) modification of the structural skeleton of indolobenzazecine-type dopamine receptor antagonists” (J Med Chem, 2010).

Assay [1] concerns the target T1, D(1A) dopamine receptor (Homo sapiens, UniProt P21728). As to the kind of experiment: Antagonist activity at human dopamine D1 receptor expressed in HEK293 cells assessed as inhibition of SKF-38393-induced calcium influx. The format is functional, cell-based. In a few lines:
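HEK293 cells stably expressing the human D1 receptor were loaded with a fluorescent dye. Cells were preincubated with rising concentrations of test ligand, then SKF 38393 agonist was injected. Ca2+-induced fluorescence was read on a microplate reader.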

For assay [2], the target named is T2, D(2) dopamine receptor (Homo sapiens, UniProt P14416). Description: Antagonist activity at human dopamine D2L receptor expressed in HEK293 cells assessed as inhibition of quinpirole-induced calcium influx.
T2 sequence (P14416 whole entry): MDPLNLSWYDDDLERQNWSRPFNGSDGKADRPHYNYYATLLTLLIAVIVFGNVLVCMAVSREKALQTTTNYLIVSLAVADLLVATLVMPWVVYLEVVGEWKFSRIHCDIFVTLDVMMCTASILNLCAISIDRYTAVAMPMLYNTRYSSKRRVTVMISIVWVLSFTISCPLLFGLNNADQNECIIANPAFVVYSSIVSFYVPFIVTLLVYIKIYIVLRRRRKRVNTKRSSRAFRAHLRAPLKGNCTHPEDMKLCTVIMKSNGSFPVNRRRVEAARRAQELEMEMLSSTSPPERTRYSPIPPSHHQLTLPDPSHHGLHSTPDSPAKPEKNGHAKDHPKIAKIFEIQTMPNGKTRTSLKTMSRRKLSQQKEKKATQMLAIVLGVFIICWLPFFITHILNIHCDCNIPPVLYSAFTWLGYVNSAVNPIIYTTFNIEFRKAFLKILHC
The nature of assay [3]: Selectivity for dopamine D5 receptor over dopamine D1 receptor.
Assay [4] concerns the target T1, D(1A) dopamine receptor. As to the kind of experiment: Displacement of [3H]SCH23390 from human recombinant dopamine D1 receptor expressed in HEK293 cells by microplate scintillation counting. The format is cell-based. In a few lines:
(§1)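 Human D1 or D5 receptor stably expressed in HEK cells. Ki values in nM are means of two or three experiments, each run in triplicate, ± SEM.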
(Loss of bound radioactivity is the signal in a displacement assay; it reports binding, not function.)

The target of assay [5] is T2, D(2) dopamine receptor. As to the kind of experiment: Displacement of [3H]spiperone from human recombinant dopamine D2L receptor expressed in HEK293 cells by microplate scintillation counting. Format: cell-based. In a few lines:
(§2)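 Human D2L or D3 receptor stably expressed in HEK cells, or D4.4 in CHO cells. Competition binding against [3H]spiperone as the D2-like radioligand. Ki values in nM are means of two or three experiments, each run in triplicate, ± SEM.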

For the next assay, the target named is D(3) dopamine receptor (Homo sapiens, UniProt P35462). As to the kind of experiment: Displacement of [3H]radioligand from human recombinant dopamine D3 receptor expressed in HEK293 cells by microplate scintillation counting. The format is cell-based. In a few lines:
as §2

The target in the next assay is T3, D(4) dopamine receptor (Homo sapiens, UniProt P21917).
T3 sequence (P21917 whole entry): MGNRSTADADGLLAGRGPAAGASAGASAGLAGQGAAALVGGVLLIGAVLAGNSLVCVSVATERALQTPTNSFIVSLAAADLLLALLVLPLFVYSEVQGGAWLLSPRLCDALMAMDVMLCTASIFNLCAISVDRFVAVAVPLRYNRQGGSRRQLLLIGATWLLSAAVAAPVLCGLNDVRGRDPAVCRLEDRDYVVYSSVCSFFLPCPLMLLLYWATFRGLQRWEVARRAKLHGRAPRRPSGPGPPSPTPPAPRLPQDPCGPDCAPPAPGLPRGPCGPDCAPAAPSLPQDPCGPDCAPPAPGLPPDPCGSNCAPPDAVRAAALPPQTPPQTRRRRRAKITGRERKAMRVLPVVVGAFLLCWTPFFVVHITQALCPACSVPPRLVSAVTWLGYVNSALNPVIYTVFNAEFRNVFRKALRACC
Description: Displacement of [3H]radioligand from human recombinant dopamine D4.4 receptor expressed in CHO cells by microplate scintillation counting. The format is cell-based. In a few lines:
as §2

Another assay deals with D(1B) dopamine receptor (Homo sapiens, UniProt P21918). Description: Displacement of [3H]radioligand from human recombinant dopamine D5 receptor expressed in HEK293 cells by microplate scintillation counting. The format is cell-based. A digest of the protocol:
as §1

Calls of active or inactive are those of the source. The rule behind the calls is not given here. A value given as a limit tells only on which side of the number the result lay.

Broadly, the Ki is a measure of affinity in units of concentration, obtained from inhibition or displacement.

Chain of D(1B) dopamine receptor (P21918 whole entry): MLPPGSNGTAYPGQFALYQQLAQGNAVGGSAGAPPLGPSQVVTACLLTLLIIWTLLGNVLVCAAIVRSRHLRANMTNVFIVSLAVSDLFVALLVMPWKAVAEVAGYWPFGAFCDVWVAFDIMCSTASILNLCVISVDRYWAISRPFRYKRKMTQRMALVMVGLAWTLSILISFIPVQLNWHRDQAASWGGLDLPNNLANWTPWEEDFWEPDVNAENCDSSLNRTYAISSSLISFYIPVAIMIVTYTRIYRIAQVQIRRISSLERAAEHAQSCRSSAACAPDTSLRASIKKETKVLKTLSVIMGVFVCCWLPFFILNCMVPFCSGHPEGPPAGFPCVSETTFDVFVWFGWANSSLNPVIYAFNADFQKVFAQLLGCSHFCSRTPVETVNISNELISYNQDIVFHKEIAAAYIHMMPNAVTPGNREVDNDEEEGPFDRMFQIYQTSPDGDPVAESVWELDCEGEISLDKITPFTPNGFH
T1 sequence (P21728 whole entry): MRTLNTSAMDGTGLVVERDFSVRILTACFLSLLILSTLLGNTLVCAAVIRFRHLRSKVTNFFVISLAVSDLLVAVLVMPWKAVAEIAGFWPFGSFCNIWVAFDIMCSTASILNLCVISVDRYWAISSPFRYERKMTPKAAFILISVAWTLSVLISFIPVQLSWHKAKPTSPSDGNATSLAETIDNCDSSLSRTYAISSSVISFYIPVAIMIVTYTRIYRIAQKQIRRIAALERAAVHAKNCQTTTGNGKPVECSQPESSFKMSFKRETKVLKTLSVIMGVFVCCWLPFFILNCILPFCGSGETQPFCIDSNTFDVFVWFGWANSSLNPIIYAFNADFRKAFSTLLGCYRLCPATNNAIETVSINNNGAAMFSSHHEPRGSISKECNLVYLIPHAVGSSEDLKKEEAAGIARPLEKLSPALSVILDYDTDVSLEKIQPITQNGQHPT
Chain of D(3) dopamine receptor (P35462 whole entry): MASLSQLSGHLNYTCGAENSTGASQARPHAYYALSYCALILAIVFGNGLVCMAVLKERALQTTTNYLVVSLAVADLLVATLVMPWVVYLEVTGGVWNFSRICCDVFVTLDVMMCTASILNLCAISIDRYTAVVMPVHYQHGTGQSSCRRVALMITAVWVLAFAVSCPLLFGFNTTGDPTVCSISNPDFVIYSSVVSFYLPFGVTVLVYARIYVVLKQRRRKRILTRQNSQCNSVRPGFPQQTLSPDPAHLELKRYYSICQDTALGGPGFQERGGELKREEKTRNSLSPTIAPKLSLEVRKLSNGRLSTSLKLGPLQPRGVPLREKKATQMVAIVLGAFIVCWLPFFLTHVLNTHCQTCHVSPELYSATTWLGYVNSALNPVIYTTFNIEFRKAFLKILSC

Turning to `CN1CCc2ccccc2Cc2[nH]c3ccccc3c2CC1`, the outcome at D(1A) dopamine receptor [1] and at D(2) dopamine receptor [2] was Active.

As to `CN1Cc2ccccc2[C@@H]2c3cccc4[nH]cc(c34)C[C@H]21`, the Selectivity ratio in assay [3] came to 10.

As to `CN1CCc2ccccc2Cc2c[nH]c3cccc(c23)CC1`, the Ki on D(1A) dopamine receptor [4] worked out at 4.2 nM; at D(2) dopamine receptor [5], 4 nM; on D(3) dopamine receptor, 42.9 nM; at D(4) dopamine receptor, 39.1 nM; on D(1B) dopamine receptor, 2.5 nM. Besides, the outcome at D(1A) dopamine receptor [1] and at D(2) dopamine receptor [2] was Active.

Consider `CN1CCc2ccccc2Cc2c[nH]c3cccc(c23)C1`, for which the inhibition constant (Ki) on D(1A) dopamine receptor [4], on D(2) dopamine receptor [5], on D(3) dopamine receptor, at D(4) dopamine receptor and at D(1B) dopamine receptor was greater than 10000 nM each time.

Regarding `CN1CCc2ccccc2Cc2c([nH]c3ccccc23)CC1`, the inhibition constant Ki on D(1A) dopamine receptor [4] was 28.5 nM; on D(2) dopamine receptor [5] it was 55.1 nM; at D(3) dopamine receptor, 513 nM; on D(4) dopamine receptor it was 225 nM; at D(1B) dopamine receptor it was 10.3 nM. Moreover, the outcome on D(1A) dopamine receptor [1] and on D(2) dopamine receptor [2] was Active.

With `c1ccc2c(c1)CCN1Cc3cccc4[nH]cc(c34)C21` (centres undefined), the inhibition constant (Ki) at D(4) dopamine receptor is greater than 10000 nM. In addition, the result at D(1A) dopamine receptor [1] and on D(2) dopamine receptor [2] was Active.

In the case of `c1ccc2c(c1)CCN1CCc3[nH]c4ccccc4c3C21` (centres undefined), the Ki on D(1A) dopamine receptor [4] is 2100 nM; at D(2) dopamine receptor [5] it was 1480 nM; on D(3) dopamine receptor, greater than 10000 nM; on D(4) dopamine receptor, greater than 10000 nM; on D(1B) dopamine receptor it was greater than 10000 nM. In addition, the result on D(1A) dopamine receptor [1] and at D(2) dopamine receptor [2] was Active.

Regarding `c1ccc2c(c1)CCN1CCc3cccc4[nH]cc(c34)C21` (centres undefined), the Ki is 1840 nM at D(1A) dopamine receptor [4]; 4460 nM on D(2) dopamine receptor [5]; greater than 10000 nM on D(3) dopamine receptor; greater than 10000 nM on D(4) dopamine receptor; 1520 nM on D(1B) dopamine receptor. The result at D(1A) dopamine receptor [1] and on D(2) dopamine receptor [2] was Active.
